Experimental findings from ChEMBL document CHEMBL4715761, “LAT1 activity of carboxylic acid bioisosteres: Evaluation of hydroxamic acids as substrates” (Bioorg Med Chem Lett, 2016) are described below.

In experiment [1] the target is T1, Large neutral amino acids transporter small subunit 1 (Homo sapiens, UniProt Q01650). As to the kind of experiment: Inhibition of human LAT1 expressed in HEK293-T-Rex cells assessed as inhibition of [3H]-gabapentin uptake at 200 uM by scintillation counting cis-inhibition assay. It counts as cell-based. The method, boiled down:
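HEK cells overexpressing human LAT1; test compound at 200 μM added during [3H]-gabapentin uptake (cis-inhibition). Reported as % inhibition relative to background signal without test compound; cell data at least in triplicate.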

Experiment [2] addresses T1, Large neutral amino acids transporter small subunit 1. As to the kind of experiment: Inhibition of human LAT1 expressed in HEK293-T-Rex cells assessed as inhibition of [3H]-gabapentin uptake by scintillation counting cis-inhibition assay relative to BCH inhibition (RV = 100%). Type of experiment: cell-based.

The structures appear in SMILES notation.

One may read the inhibition as the relative decrease from the control value, in per cent. As usually defined, the IC50 is the point on the concentration scale where inhibition reaches its midpoint.

T1 sequence (Q01650 whole entry): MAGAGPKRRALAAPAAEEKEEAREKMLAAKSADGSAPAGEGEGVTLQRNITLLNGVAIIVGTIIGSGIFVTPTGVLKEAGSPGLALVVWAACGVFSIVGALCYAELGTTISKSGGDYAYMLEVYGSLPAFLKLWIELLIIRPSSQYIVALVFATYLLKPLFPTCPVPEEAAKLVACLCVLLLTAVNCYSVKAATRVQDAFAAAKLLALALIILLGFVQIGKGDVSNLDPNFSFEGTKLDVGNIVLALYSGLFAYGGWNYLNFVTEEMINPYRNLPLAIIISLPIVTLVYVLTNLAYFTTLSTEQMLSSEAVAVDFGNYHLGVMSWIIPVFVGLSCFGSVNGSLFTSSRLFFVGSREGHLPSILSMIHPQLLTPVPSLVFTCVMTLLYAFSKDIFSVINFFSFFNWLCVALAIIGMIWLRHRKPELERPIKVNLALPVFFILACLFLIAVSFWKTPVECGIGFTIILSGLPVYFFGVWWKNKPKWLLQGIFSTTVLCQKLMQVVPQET

For the compound `NCC(=O)NO`, the inhibition in experiment [1] was 38%. Further, the IC50 in experiment [2] was more than 200 µM.
For the compound `CSCC[C@H](N)C(=O)NO`, the IC50 in experiment [2] was more than 200 µM.
Turning to `CC[C@H](C)[C@H](N)C(=O)O` [ISOLEUCINE], in experiment [2], the IC50 stood at 150 µM.
As for `N[C@@H](Cc1c[nH]c2ccccc12)C(=O)NO`, in experiment [1], the inhibition was 35%.
`CONC(=O)[C@@H](N)CC(C)C`: in experiment [2], the IC50 was more than 200 µM.
`CC(C)C[C@H](N)C(=O)O` [LEUCINE]: in experiment [2], the IC50 was 87 µM.
`N[C@@H](Cc1ccc(O)cc1)C(=O)NO`: the inhibition in experiment [1] came out at 39%.
As to `CS(=O)(=O)NC(=O)[C@@H](N)Cc1ccccc1`, the inhibition in experiment [1] is 15%.
As to `CC[C@H](C)[C@H](N)C(=O)NO`, in experiment [2], the IC50 is more than 200 µM.
For `NCC(=O)O` [GLYCINE], the inhibition in experiment [1] is 33%. Further, in experiment [2], the IC50 was more than 200 µM.
Turning to `CS(=O)(=O)NC(=O)[C@@H](N)Cc1ccc(O)cc1`, the inhibition in experiment [1] came to 12%.
`CSCC[C@H](N)C(=O)O` [METHIONINE]: in experiment [2], the IC50 is 180 µM.
Consider `CC(C)C[C@H](N)C(N)=O`, for which the IC50 in experiment [2] is more than 200 µM.
`N[C@@H](Cc1ccccc1)c1nnn[nH]1`: the inhibition in experiment [1] came to 11%.
`CC(C)C[C@H](N)C(=O)NO`: the inhibition in experiment [1] came out at 50%. Further, the IC50 in experiment [2] is more than 200 µM.
